Experiments:
[1] = test system: A549; experiment: Cytotoxicity against human A549 cells after 72 hrs by MTT assay; assay type: functional, cell-based; conditions: A549, 72 h
Outline: (§1)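 MTT growth-inhibition assay; IC50 values given as mean ± SD of triplicates.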

[2] = test system: A549; experiment: Inhibition of NFkappa B in human A549 cells assessed as decrease in c-myc protein expression after 24 to 48 hrs by Western blot analysis; assay type: cell-based
Outline: (§2)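 A549 cells treated at 1, 2.5 and 5 μM. Timepoints: IκBα 24 h, p65 24 h, c-myc 24 and 48 h. Total cell lysates resolved on 10% polyacrylamide gels and immunoblotted with protein-specific antibodies. β-actin and GAPDH serve as internal controls. Mean ± SD of triplicates.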

[3] = test system: A549; experiment: Inhibition of NFkappa B in human A549 cells assessed as down regulation of NF-kappaB p65 protein expression after 24 hrs by Western blot analysis; assay type: cell-based; outline: as §2
[4] = test system: A549; experiment: Down regulation of c-myc gene expression in human A549 cells after 24 to 48 hrs by qRT-PCR analysis; assay type: functional, cell-based
[5] = test system: A549; experiment: Inhibition of NFkappa B in human A549 cells assessed as down regulation of NF-kappaB p65 protein expression at 1 to 5 uM by Western blot analysis; assay type: cell-based; conditions: TDE = time-dependent effect; outline: as §2
[6] = test system: Bel-7402; experiment: Cytotoxicity against human Bel7402 cells after 72 hrs by MTT assay; assay type: functional, cell-based; conditions: Bel-7402, 72 h; outline: as §1
[7] = Cytotoxicity against human HO8910 cells after 72 hrs by MTT assay; assay type: functional, cell-based; conditions: HO-8910, 72 h; outline: as §1
[8] = test system: HepG2; experiment: Cytotoxicity against human HepG2 cells after 72 hrs by MTT assay; assay type: functional, cell-based; conditions: HepG2, 72 h; outline: as §1
[9] = test system: A549; experiment: Induction of apoptosis in human A549 cells at 5 uM after 24 hrs by annexinV-propidium iodide staining-based flow cytometric analysis (reference value: 10.81%); assay type: functional
[10] = test system: A549; experiment: Inhibition of NFkappa B in human A549 cells assessed as decrease in c-myc protein expression at 1 to 5 uM by Western blot analysis; assay type: cell-based; conditions: TDE = time-dependent effect; outline: as §2
[11] = test system: A549; experiment: Induction of apoptosis in human A549 cells at 1 uM after 24 hrs by annexinV-propidium iodide staining-based flow cytometric analysis (reference value: 10.81%); assay type: functional
[12] = test system: A549; experiment: Induction of IkappaBalpha protein expression in human A549 cells after 24 hrs by Western blot analysis; assay type: functional, cell-based; outline: as §2
[13] = test system: A-375; experiment: Cytotoxicity against human A375 cells after 72 hrs by MTT assay; assay type: functional, cell-based; conditions: A-375, 72 h; outline: as §1
[14] = test system: A549; experiment: Induction of apoptosis in human A549 cells at 2.5 uM after 24 hrs by annexinV-propidium iodide staining-based flow cytometric analysis (reference value: 10.81%); assay type: functional
[15] = Cytotoxicity against human CNE1 cells after 72 hrs by MTT assay; assay type: functional, cell-based; conditions: CNE; outline: as §1

COc1ccc(-c2nc3c4cccnc4c4ncccc4c3[nH]2)cc1
IC50 [1]: 1.36 µM

CCCCOc1ccc(-c2nc3c4cccnc4c4ncccc4c3[nH]2)cc1
IC50 [1]: 35.5 µM

Cc1ccc(-c2nc3c4cccnc4c4ncccc4c3[nH]2)cc1
IC50 [1]: 1.33 µM

Fc1ccc(-c2nc3c4cccnc4c4ncccc4c3[nH]2)cc1
IC50 [1]: 1.09 µM

CC(C)Oc1ccc(-c2nc3c4cccnc4c4ncccc4c3[nH]2)cc1
IC50 [1]: 31.9 µM

Brc1ccc(-c2nc3c4cccnc4c4ncccc4c3[nH]2)cc1
inhibition [2]: Dose-dependent effect
inhibition [3]: Dose-dependent effect
Activity [4]: Dose-dependent effect
inhibition [5]: tde
IC50 [6]: 5.8 µM
IC50 [7]: 1.56 µM
IC50 [8]: 4.3 µM
Activity [9]: 50.94%
IC50 [1]: 0.85 µM
inhibition [10]: tde
Activity [11]: 35.26%
Activity [12]: Dose-dependent effect
IC50 [13]: 0.98 µM
Activity [14]: 43.26%
IC50 [15]: 1.2 µM

CCOc1ccc(-c2nc3c4cccnc4c4ncccc4c3[nH]2)cc1
IC50 [1]: 1.96 µM

FC(F)(F)c1ccc(-c2nc3c4cccnc4c4ncccc4c3[nH]2)cc1
IC50 [1]: 1.73 µM

Clc1ccc(-c2nc3c4cccnc4c4ncccc4c3[nH]2)cc1
IC50 [1]: 1.06 µM

CCCOc1ccc(-c2nc3c4cccnc4c4ncccc4c3[nH]2)cc1
IC50 [1]: 18 µM

From ChEMBL document CHEMBL1933059, “Imidazo [4,5f][1,10] phenanthroline derivatives as inhibitor of c-myc gene expression in A549 cells via NF-κB pathway” (Bioorg Med Chem Lett, 2012)
